Reference: ChEMBL document CHEMBL5149972, “Novel Antimalarial Tetrazoles and Amides Active against the Hemoglobin Degradation Pathway in Plasmodium falciparum” (J Med Chem, 2021)
In brackets after ≈: the same amount, converted by molar mass. One block for each compound: values may come before it. Activity calls are given as the source filed them. No cut-off for these calls is given here.

What was measured:
Hemozoin = test: Inhibition of Beta-hematin assessed as bis-pyridyl-Fe(III)PPIX complex formation incubated for 5 hrs by NP40 detergent-mediated colorimetric assay
HepG2 = test: (§1) Cytotoxicity against human HepG2 cells assessed as reduction in cell viability incubated for 72 hrs by CellTiter-Glo assay; format: toxicity, cell-based; settings: hepg2, 72 h
Plasmodium falciparum [1] = test: Antiplasmodial activity against drug resistant Plasmodium falciparum Dd2 infected in human RBC assessed as parasite growth inhibition incubated for 72 hrs by SYBR Green dye based fluorescence assay; format: functional, organism-based
Procedure, shortened: (§2)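 Blood-stage cultures at 2% hematocrit, human O+ RBCs, RPMI 1640 + 25 mM HEPES, 0.5% Albumax-I, 23 mM bicarbonate, 92 μM hypoxanthine. Start at 0.5% parasitemia; 72 h at 37°C, 5% CO₂; freeze-thaw, then SYBR Green in saponin/Triton lysis buffer, 4 h RT dark; fluorescence ex 485/em 535 nm. 10-point curves, technical duplicates or triplicates, final 0.5% DMSO; four-parameter fit gives EC₅₀; mean ± std dev of biological replicates.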

Plasmodium falciparum [2] = test: Antiplasmodial activity against asexual blood stage Plasmodium falciparum 3D7 infected in human RBC assessed as parasite growth inhibition incubated for 72 hrs by SYBR Green dye based fluorescence assay; format: functional, organism-based; procedure, shortened: as §2
[3] = Kinetic solubility of compound in PBS at pH 6.5 by HPLC analysis; format: physicochemical; settings: read-out: Kinetic_solubility
[4] = Kinetic solubility of compound in PBS at pH 2 by HPLC analysis; format: physicochemical; settings: read-out: Kinetic_solubility
[5] = Metabolic stability in human liver microsomes assessed as intrinsic clearance per mg of protein at 1 uM incubated for 60 mins presence of NADPH regenerating buffer system by LC-MS analysis; format: ADME, Microsome; settings: 1 h
[6] = as §1; format: toxicity, cell-based; settings: HepG2 cells
Plasmodium falciparum [7] = test: Antiplasmodial activity against chloroquine and piperaquine resistant Plasmodium falciparum Dd2-M343L mutant replaced with endogenous pfcrt locus with the recombinant Dd2 sequence and the PPQ resistance-conferring M343L at endogenous pfcrt Dd2 locus infected in human RBC assessed as parasite growth inhibition incubated for 72 hrs by SYBR Green dye based fluorescence assay; format: functional, organism-based; settings: Erythrocyte
Procedure, shortened: (§3)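 Gene-edited Dd2 lines with the endogenous pfcrt locus replaced by zinc-finger nuclease editing. Concentration-response curves run with technical duplicates at each concentration; values are the average of two biological replicates, with std dev given where more replicates were collected.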

Plasmodium falciparum [8] = test: Antiplasmodial activity against chloroquine and pyrimethamine resistant Plasmodium falciparum K1 infected in human RBC assessed as parasite growth inhibition incubated for 72 hrs by SYBR Green dye based fluorescence assay; format: functional, organism-based; settings: K1, Erythrocyte
Plasmodium falciparum [9] = test: Antiplasmodial activity against lab-derived MMV390048 resistant Plasmodium falciparum Dd2-Pfpi4K mutant infected in human RBC assessed as parasite growth inhibition incubated for 72 hrs by SYBR Green dye based fluorescence assay; format: functional, organism-based; settings: Erythrocyte
Plasmodium falciparum [10] = test: Antiplasmodial activity against piperaquine and pyrimethamine resistant Plasmodium falciparum RF12 infected in human RBC assessed as parasite growth inhibition incubated for 72 hrs by SYBR Green dye based fluorescence assay; format: functional, organism-based; settings: RF12, Erythrocyte
Plasmodium falciparum [11] = test: Antiplasmodial activity against Plasmodium falciparum NF54 infected in human RBC assessed as parasite growth inhibition incubated for 72 hrs by SYBR Green dye based fluorescence assay; format: functional, organism-based; settings: NF54, Erythrocyte
Plasmodium falciparum [12] = test: Antiplasmodial activity against chloroquine and pyrimethamine resistant Plasmodium falciparum 7G8 infected in human RBC assessed as parasite growth inhibition incubated for 72 hrs by SYBR Green dye based fluorescence assay; format: functional, organism-based; settings: 7G8, Erythrocyte
Plasmodium falciparum [13] = test: Antiplasmodial activity against Plasmodium falciparum 3D7 assessed as parasite growth inhibition incubated for 48 hrs followed by compound washout further infected in RBC cells for 28 days by hemocrit analysis; format: functional, organism-based
Plasmodium falciparum [14] = test: Antiplasmodial activity against chloroquine resistant Plasmodium falciparum Dd2-Dd2 mutant replaced with recombinant Dd2 sequence at endogenous pfcrt Dd2 locus infected in human RBC assessed as parasite growth inhibition incubated for 72 hrs by SYBR Green dye based fluorescence assay; format: functional, organism-based; settings: Erythrocyte; procedure, shortened: as §3
[15] = Inhibition of hemozoin formation in sorbitol-synchronized early ring stage plasmodium falciparum NF54 trophozoites assessed as fold increase in free heme-Fe level at 3 times EC50 incubated for 32 hrs by flow cytometry analysis; format: functional
Procedure, shortened: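 Trophozoites were saponin-released (0.05%), PBS-washed, counted by flow cytometry, then hypotonically lysed and sonicated. Heme was fractionated with HEPES, SDS, pyridine and NaOH and read as Fe(III)heme–pyridine absorbance against a heme standard curve (fg/cell). Three biological replicates; Student's t-test.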

Plasmodium falciparum [16] = test: Antiplasmodial activity against lab-derived DSM265 resistant Plasmodium falciparum Dd2-PfDHODH mutant infected in human RBC assessed as parasite growth inhibition incubated for 72 hrs by SYBR Green dye based fluorescence assay; format: functional, organism-based; settings: Erythrocyte
Plasmodium falciparum [17] = test: Antiplasmodial activity against Plasmodium falciparum 3D7 infected in human RBC assessed as parasite growth inhibition incubated for 48 hrs by 3H-hypoxanthine incorporation assay; format: functional, organism-based; settings: 3D7, Erythrocyte
Plasmodium falciparum [18] = test: Antiplasmodial activity against chloroquine and pyrimethamine resistant Plasmodium falciparum Dd2 infected in human RBC assessed as parasite growth inhibition incubated for 72 hrs by SYBR Green dye based fluorescence assay; format: functional, organism-based; settings: Dd2, Erythrocyte
Procedure, shortened: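 O+ human RBCs at 2% hematocrit and 0.5% starting parasitemia, in RPMI 1640 with 25 mM HEPES, 0.5% Albumax-I, bicarbonate and hypoxanthine. Serial dilutions in triplicate, 0.5% DMSO final, 72 h at 37°C, 5% CO2. Frozen at −80°C, lysed with SYBR Green in saponin/Triton buffer for 4 h in the dark. Ex 485/em 535 nm. EC50 from four-parameter fit; biphasic fit where curves were biphasic.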

Plasmodium falciparum [19] = test: Antiplasmodial activity against lab-derived […] resistant Plasmodium falciparum Dd2-PfeEF2 mutant infected in human RBC assessed as parasite growth inhibition incubated for 72 hrs by SYBR Green dye based fluorescence assay; format: functional, organism-based; settings: Erythrocyte
Plasmodium falciparum [20] = test: Antiplasmodial activity against chloroquine resistant Plasmodium falciparum Dd2-GC03 mutant replaced with 3D7 pfcrt sequence at endogenous pfcrt Dd2 locus infected in human RBC assessed as parasite growth inhibition incubated for 72 hrs by SYBR Green dye based fluorescence assay; format: functional, organism-based; settings: Erythrocyte; procedure, shortened: as §3
Plasmodium falciparum [21] = test: Antiplasmodial activity against lab-derived ELQ300 resistant Plasmodium falciparum Dd2-PfCytB mutant infected in human RBC assessed as parasite growth inhibition incubated for 72 hrs by SYBR Green dye based fluorescence assay; format: functional, organism-based; settings: Erythrocyte
Plasmodium falciparum [22] = test: Antiplasmodial activity against chloroquine, atovaquone and pyrimethamine resistant Plasmodium falciparum TM90C2B infected in human RBC assessed as parasite growth inhibition incubated for 72 hrs by SYBR Green dye based fluorescence assay; format: functional, organism-based; settings: Erythrocyte
Plasmodium falciparum [23] = test: Antiplasmodial activity against Plasmodium falciparum NF54 expressing transgenic luciferase assessed as parasite kill rate at trophozoite stage incubated for 6 hrs by bioluminescence relative rate of kill (BRRoK) assay; format: functional, organism-based; settings: RBC
Plasmodium falciparum [24] = test: Antiplasmodial activity against Plasmodium falciparum NF54 expressing transgenic luciferase assessed as parasite kill rate at trophozoite stage incubated for 72 hrs by bioluminescence relative rate of kill (BRRoK) assay; format: functional, organism-based; settings: RBC
[25] = Plasmodium falciparum, Dd2, Erythrocyte, 72 h
[26] = Plasmodium falciparum, 3D7, Erythrocyte, 72 h

IC50 (Hemozoin): > 1000 µM
Compound: C[C@H]1[C@H](OC(=O)CCC(=O)O)O[C@@H]2O[C@@]3(C)CC[C@H]4[C@H](C)CC[C@@H]1[C@@]24OO3 [ARTESUNATE]

Compound: COc1ccc(Br)cc1CN(C)C(c1ccccc1)c1nnnn1-c1ccccc1C (racemic)
CC50 (HepG2): > 30 µM | EC50 (Plasmodium falciparum [1]; [25]): 5.4 µM | IC50 (Hemozoin): > 1000 µM | EC50 (Plasmodium falciparum [2]; rbc): 3.5 µM

Compound: O=C(C(c1cccnc1)N(Cc1cccc(C(F)(F)F)c1)C1CC1)N1CCCCC1 (racemic)
solubility kinetic [3]: 25 µg/mL (≈ 59.9 µM) | CC50 (HepG2): > 20 µM | EC50 (Plasmodium falciparum [1]; [25]): 4.2 µM | solubility kinetic [4]: > 100 µg/mL | CLH [5]: 244 µL/min/mg | EC50 (Plasmodium falciparum [2]; [26]): 1.8 µM

IC50 (Hemozoin): 60 µM
Compound: O[C@@H](c1cc(C(F)(F)F)nc2c(C(F)(F)F)cccc12)[C@H]1CCCCN1 [(S,R)-MEFLOQUINE]

Compound: Cc1ccccc1-n1nnnc1C(c1cncnc1)N(Cc1cc(F)cc(C(F)(F)F)c1)C1CC1 (racemic)
CC50 at 72 h [6]: 36 µM | EC50 (Plasmodium falciparum [1]; rbc): 1.2 µM | EC50 (Plasmodium falciparum [2]; [26]): 0.37 µM

Compound: Cc1ccccc1-n1nnnc1C(c1cncnc1)N(Cc1cccc(C(F)(F)F)c1)C1CC1 (racemic)
EC50 (Plasmodium falciparum [7]): 0.9 µM | EC50 (Plasmodium falciparum [8]): 0.46 µM | solubility kinetic [3]: 1.5 µg/mL (≈ 3.22 µM) | EC50 (Plasmodium falciparum [9]): 2 µM | EC50 (Plasmodium falciparum [10]): 1.1 µM | EC50 (Plasmodium falciparum [11]): 0.83 µM | CC50 at 72 h [6]: 33 µM | EC50 (Plasmodium falciparum [12]): 0.16 µM | EC50 (Plasmodium falciparum [1]; [25]): 1.8 µM | IC50 (Hemozoin): 310 µM | Activity (Plasmodium falciparum [13]): Active | solubility kinetic [4]: 1.5 µg/mL (≈ 3.22 µM) | EC50 (Plasmodium falciparum [14]): 2.4 µM | fold change (FC) [15]: 6 | EC50 (Plasmodium falciparum [16]): 2 µM | EC50 (Plasmodium falciparum [17]): 1.7 µM | EC50 (Plasmodium falciparum [18]): 1.8 µM | EC50 (Plasmodium falciparum [2]; [26]): 0.4 µM | EC50 (Plasmodium falciparum [19]): 1.6 µM | EC50 (Plasmodium falciparum [20]): 4.8 µM | EC50 (Plasmodium falciparum [21]): 2 µM | EC50 (Plasmodium falciparum [22]): 0.66 µM

Compound: COc1ccc(C(F)(F)F)cc1CN(C1CC1)C(c1cccnc1)c1nnnn1-c1ccccc1C (racemic)
solubility kinetic [3]: 1.6 µg/mL (≈ 3.24 µM) | EC50 (Plasmodium falciparum [1]; [25]): 0.48 µM | solubility kinetic [4]: 12.5 µg/mL (≈ 25.3 µM) | CLH [5]: 154 µL/min/mg | EC50 (Plasmodium falciparum [2]; [26]): 0.49 µM

Compound: Cc1ncccc1C(c1nnnn1C1CC1)N(C1CC1)C1(c2cccc(C(F)(F)F)c2)CC1 (racemic)
CC50 (HepG2): > 30 µM | EC50 (Plasmodium falciparum [1]; [25]): 16 µM | EC50 (Plasmodium falciparum [2]; [26]): 14 µM

Compound: CCc1ccccc1N(C)C(=O)C(c1cccnc1)N(Cc1cccc(C(F)(F)F)c1)C1CC1 (racemic)
CC50 (HepG2): > 20 µM | EC50 (Plasmodium falciparum [1]; [25]): 0.48 µM | EC50 (Plasmodium falciparum [2]; [26]): 0.19 µM

Compound: CCC(C(=O)Nc1cccc(Cl)c1)N1C(=O)C(C)N=C(c2ccccc2)c2ccccc21 (stereo not given)
Activity (Plasmodium falciparum [23]): Active | Activity (Plasmodium falciparum [24]): Active | CC50 at 72 h [6]: > 30 µM | EC50 (Plasmodium falciparum [2]; [26]): 0.31 µM

Compound: Cc1ccccc1N(C)C(=O)C(c1cccnc1)N(Cc1cccc(SC(F)(F)F)c1)C1CC1 (racemic)
CC50 (HepG2): > 30 µM | EC50 (Plasmodium falciparum [1]; [25]): 0.39 µM | EC50 (Plasmodium falciparum [2]; [26]): 0.31 µM

Compound: O=C1C(O)=C([C@H]2CC[C@H](c3ccc(Cl)cc3)CC2)C(=O)c2ccccc21 [ATOVAQUONE]
Activity (Plasmodium falciparum [23]): Active | Activity (Plasmodium falciparum [24]): Active | CC50 at 72 h [6]: > 30 µM | EC50 (Plasmodium falciparum [17]): 0.001 µM | EC50 (Plasmodium falciparum [2]; [26]): 0.0013 µM
